Test results published in ChEMBL document CHEMBL1152541, “Staurosporine tethered peptide ligands that target cAMP-dependent protein kinase (PKA): optimization and selectivity profiling” (Bioorg Med Chem, 2009).
One block for each molecule: values may come before it. *1 amine or outer side, *2 acyl side, *3 side chain or, on linkers, in order; H or OH if unused. Where a SMILES comes first, the peptide text is derived from it. Bridges are numbered along the chain shown (N, C = ends). [ ]: non-standard residue; d: D form. The star is where a group is joined. Staurosporine = CO[C@@H]1[C@H](N(C)*)C[C@H]2O[C@]1(C)n1c3ccccc3c3c4c(c5c6ccccc6n2c5c31)C(=O)NC4; Suc = O=C(CCC(=O)[*:2])[*:1]; Dap = NC[C@H](N)C(=O)O; βAla = NCCC(=O)O

Experiments:
[1] = system: Epidermal growth factor receptor (Homo sapiens), P00533 [L858R]; test: Binding affinity to human EGFR L858R mutant at 500 nM by cell-based competition binding assay relative to control in presence of DTT
Method in brief: (§1)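 Commercial (Ambit) competitive kinase-binding panel of 90 kinases measured the binding profile. Run under reducing conditions of 7.5 mM DTT. Binding is expressed relative to control.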

[2] = biological target: T1, Protein kinase C epsilon type (Homo sapiens) (UniProt Q02156); test: Binding affinity to human PRKCepsilon at 500 nM by cell-based competition binding assay relative to control in presence of DTT
T1 sequence (whole entry): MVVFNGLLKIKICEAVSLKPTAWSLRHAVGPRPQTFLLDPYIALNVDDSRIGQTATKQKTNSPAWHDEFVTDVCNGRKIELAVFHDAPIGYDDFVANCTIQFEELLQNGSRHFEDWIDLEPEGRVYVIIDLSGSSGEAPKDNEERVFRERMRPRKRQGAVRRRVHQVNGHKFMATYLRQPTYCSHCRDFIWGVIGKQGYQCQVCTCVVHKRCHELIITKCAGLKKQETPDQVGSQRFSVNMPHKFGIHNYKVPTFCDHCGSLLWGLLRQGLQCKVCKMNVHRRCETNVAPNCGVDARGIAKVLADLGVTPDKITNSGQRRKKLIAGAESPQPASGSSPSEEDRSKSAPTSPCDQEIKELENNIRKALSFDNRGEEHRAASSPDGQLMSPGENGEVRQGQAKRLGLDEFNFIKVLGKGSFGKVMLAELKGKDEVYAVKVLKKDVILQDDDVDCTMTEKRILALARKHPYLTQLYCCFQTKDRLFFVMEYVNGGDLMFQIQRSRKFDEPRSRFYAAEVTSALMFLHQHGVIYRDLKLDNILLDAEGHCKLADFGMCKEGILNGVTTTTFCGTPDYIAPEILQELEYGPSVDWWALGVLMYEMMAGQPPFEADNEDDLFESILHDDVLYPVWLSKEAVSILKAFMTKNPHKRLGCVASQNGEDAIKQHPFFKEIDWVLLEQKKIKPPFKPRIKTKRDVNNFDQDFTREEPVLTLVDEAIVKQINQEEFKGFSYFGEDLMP

[3] = biological target: T2, Activin receptor type-1B (Homo sapiens) (UniProt P36896); test: Binding affinity to human ACVR1B at 500 nM by cell-based competition binding assay relative to control in presence of DTT
T2 sequence (whole entry): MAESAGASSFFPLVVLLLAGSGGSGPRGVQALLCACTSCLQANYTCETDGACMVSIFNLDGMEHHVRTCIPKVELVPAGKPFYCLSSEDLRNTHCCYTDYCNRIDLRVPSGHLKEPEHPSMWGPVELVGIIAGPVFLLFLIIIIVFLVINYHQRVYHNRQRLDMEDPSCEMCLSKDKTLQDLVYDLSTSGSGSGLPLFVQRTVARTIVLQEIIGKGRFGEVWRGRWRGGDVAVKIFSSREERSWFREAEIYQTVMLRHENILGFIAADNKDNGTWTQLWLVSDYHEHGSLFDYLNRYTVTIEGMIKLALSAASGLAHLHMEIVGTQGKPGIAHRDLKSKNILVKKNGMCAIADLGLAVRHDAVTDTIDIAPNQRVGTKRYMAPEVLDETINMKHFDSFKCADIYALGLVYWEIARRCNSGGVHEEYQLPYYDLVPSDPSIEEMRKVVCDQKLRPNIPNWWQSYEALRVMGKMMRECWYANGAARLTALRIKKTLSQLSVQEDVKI
Method in brief: (§2)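 Kinase binding profiling ran on a commercial (Ambit) competitive binding screen against a panel of 90 kinases. The screen used reducing conditions with 7.5 mM DTT. To withstand the DTT, the bivalent ligand was tested as its amide isostere, with the disulfide replaced. A staurosporine derivative carrying a 3 β-alanine linker was run as the reference compound.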

[4] = biological target: Atypical kinase COQ8A, mitochondrial (Homo sapiens) (UniProt Q8NI60); test: Binding affinity to human ADCK3 at 500 nM by cell-based competition binding assay relative to control in presence of DTT; method in brief: as §2
[5] = biological target: Cyclin-dependent kinase 2 (Homo sapiens) (UniProt P24941); test: Binding affinity to human CDK2 at 500 nM by cell-based competition binding assay relative to control in presence of DTT; method in brief: as §2
[6] = biological target: Tyrosine-protein kinase JAK2 (Homo sapiens) (UniProt O60674); test: Binding affinity to human JAK2 kinase domain 2 at 500 nM by cell-based competition binding assay relative to control in presence of DTT
Method in brief: (§3)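 Competition binding screen (Ambit) across a panel of 90 kinases, scoring test ligand displacement of each kinase's binding relative to control. The screen ran under reducing conditions with 7.5 mM DTT.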

[7] = biological target: Hepatocyte growth factor receptor (Homo sapiens) (UniProt P08581); test: Binding affinity to human MET at 500 nM by cell-based competition binding assay relative to control in presence of DTT
[8] = biological target: Fibroblast growth factor receptor 3 (Homo sapiens) (UniProt P22607); test: Binding affinity to human FGFR3 at 200 nM by cell-based competition binding assay relative to control in presence of DTT; method in brief: as §1
[9] = biological target: Insulin receptor (Homo sapiens) (UniProt P06213); test: Binding affinity to human INSR at 200 nM by cell-based competition binding assay relative to control in presence of DTT; method in brief: as §3
[10] = biological target: Mitogen-activated protein kinase 9 (Homo sapiens) (UniProt P45984); test: Binding affinity to human JNK2 at 200 nM by cell-based competition binding assay relative to control in presence of DTT; method in brief: as §3
[11] = biological target: Casein kinase I isoform gamma-2 (Homo sapiens) (UniProt P78368); test: Binding affinity to human CSNK1G2 at 200 nM by cell-based competition binding assay relative to control in presence of DTT; method in brief: as §1
[12] = biological target: Cyclin-dependent kinase 7 (Homo sapiens) (UniProt P50613); test: Binding affinity to human CDK7 at 50 nM by cell-based competition binding assay relative to control in presence of DTT; method in brief: as §2
[13] = biological target: Serine/threonine-protein kinase PAK 2 (Homo sapiens) (UniProt Q13177); test: Binding affinity to human PAK2 at 50 nM by cell-based competition binding assay relative to control in presence of DTT
[14] = biological target: Serine/threonine-protein kinase pim-1 (Homo sapiens) (UniProt P11309); test: Binding affinity to human PIM1 at 50 nM by cell-based competition binding assay relative to control in presence of DTT
[15] = biological target: High affinity nerve growth factor receptor (Homo sapiens) (UniProt P04629); test: Binding affinity to human TRKA at 50 nM by cell-based competition binding assay relative to control in presence of DTT
[16] = biological target: Non-receptor tyrosine-protein kinase TYK2 (Homo sapiens) (UniProt P29597); test: Binding affinity to human TYK2 kinase domain 2 at 50 nM by cell-based competition binding assay relative to control in presence of DTT
[17] = biological target: Glycogen synthase kinase-3 beta (Homo sapiens) (UniProt P49841); test: Binding affinity to human GSK3-beta at 50 nM by cell-based competition binding assay relative to control in presence of DTT; method in brief: as §3

Activity [1]: 53%
Activity [2]: 0.6%
Activity [3]: 87%
Activity [4]: 91%
Activity [5]: 69%
Activity [6]: 2.4%
Activity [7]: 46%
SMILES: CO[C@@H]1[C@H](N(C)C(=O)CCC(=O)NCCC(=O)NCCC(=O)NCCC(N)=O)C[C@H]2O[C@]1(C)n1c3ccccc3c3c4c(c5c6ccccc6n2c5c31)C(=O)NC4

Activity [8]: 85%
Activity [9]: 100%
Activity [10]: 89%
Activity [11]: 100%
SMILES: CO[C@@H]1[C@H](N(C)C(=O)CCC(=O)NCCC(=O)NCCC(=O)NCCC(=O)NCCC(=O)NCCC(=O)NCCC(=O)NCCC(=O)N[C@H]2CSSC[C@@H](C(=O)NCC(N)=O)NC(=O)CNC(=O)[C@H](Cc3ccccc3)NC(=O)[C@H](C(C)C)NC(=O)[C@H](CCCNC(=N)N)NC(=O)[C@H](Cc3ccccc3)NC(=O)[C@H](C(C)C)NC2=O)C[C@H]2O[C@]1(C)n1c3ccccc3c3c4c(c5c6ccccc6n2c5c31)C(=O)NC4 ({Staurosporine-Suc-βAla-βAla-βAla-βAla-βAla-βAla-βAla}-CVFRVFGCG-NH2; disulfide 1-8)

Activity [12]: 98%
Activity [13]: 72%
Activity [14]: 79%
Activity [15]: 98%
Activity [16]: 100%
Activity [17]: 74%
SMILES: CO[C@@H]1[C@H](N(C)C(=O)CCC(=O)NCCC(=O)NCCC(=O)NCCC(=O)NCCC(=O)NCCC(=O)NCCC(=O)NCCC(=O)N[C@H]2CNC(=O)C[C@@H](C(N)=O)NC(=O)CNC(=O)[C@H](Cc3ccccc3)NC(=O)[C@H](C(C)C)NC(=O)[C@H](CCCNC(=N)N)NC(=O)[C@H](Cc3ccccc3)NC(=O)[C@H](C(C)C)NC2=O)C[C@H]2O[C@]1(C)n1c3ccccc3c3c4c(c5c6ccccc6n2c5c31)C(=O)NC4 ({Staurosporine-Suc-βAla-βAla-βAla-βAla-βAla-βAla-βAla}-[Dap]VFRVFGD-NH2; lactam 1-8)
